The text below walks through data of ChEMBL document CHEMBL3271979, “Inhibition of solid tumors by nitrosoureas. 1. Lewis lung carcinoma” (1977).

The subject of test [1] is Mus musculus. As to the kind of experiment: Antitumor activity against mouse advanced Lewis lung carcinoma allografted in BDF1 mouse assessed as complete regression of established tumor at 13 mg/kg, ip administered as single dose on 7th day post-tumor implantation. Details: dose 13 mg/kg. It counts as functional, organism-based. The method, boiled down: (§1)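 BDF1 mice (C57Blk/6 × DBA/2) implanted sc by trocar with about 40 mg Lewis lung tumor fragments from bacteriologically sterile donors. Advanced-disease groups held tumors of about 400 mg by day 6-7, sized by caliper (w = ab²/2). Single ip injection on day 7, in water or saline vehicle, at or below the LD10 in normal mice. Tumors measured at least twice weekly.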

Test [2] deals with Mus musculus. As to the kind of experiment: Antitumor activity against mouse early Lewis lung carcinoma allografted in ip dosed BDF1 mouse assessed as disease cure administered as single dose on 1 or 2 days post-tumor implantation measured for 80 days post-drug treatment. It counts as functional. In outline: (§2)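 BDF1 mice implanted sc by trocar with ~40 mg Lewis lung fragments from sterile donor tumors. A single ip dose was given on day 1 or 2 after implant, in water or saline vehicle. Cures were scored in animals observed for at least 80 days after treatment. Drug-toxicity controls were matched non-tumor-bearing mice monitored for body weight and deaths.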

The test system of test [3] is Mus musculus. As to the kind of experiment: Antitumor activity against mouse advanced Lewis lung carcinoma allografted in ip dosed BDF1 mouse assessed as complete regression of established tumor administered as single dose on day 6 or 7 post-tumor implantation. It counts as functional, organism-based. In outline: (§3)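 BDF1 mice (C57Blk/6 × DBA/2) implanted sc by trocar with Lewis lung tumor fragments of about 40 mg, taken only from bacteriologically sterile donor tumors. Mice bearing tumors of about 400 mg (day 6-7) were selected. Each received a single ip dose on day 7, at or below the LD10 in normal mice. Groups were of 10 mice. Tumor weight was taken from calipers as w = ab²/2, measured at least twice weekly. Matched non-tumor mice served as toxicity controls.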

Test [4] concerns Mus musculus. As to the kind of experiment: Antitumor activity against mouse advanced Lewis lung carcinoma allografted in BDF1 mouse assessed as disease cure at 13 mg/kg, ip administered as single dose on 7th day post-tumor implantation measured for 80 days post-drug treatment. The format is functional, organism-based. Details: dose 13 mg/kg. The method, boiled down:
as §1

The nature of test [5]: Ratio of ED50 for antitumor activity against mouse L1210 cells allografted in ip dosed mouse to LD10 for mouse.
Test [6] is described as follows: Antitumor activity against mouse advanced Lewis lung carcinoma allografted in BDF1 mouse assessed as increase in host life span at 13 mg/kg, ip administered as single dose on 7th day post-tumor implantation. It counts as functional. As to conditions: route intraperitoneal. The method, boiled down:
as §1

A short description of test [7]: Antitumor activity against mouse advanced Lewis lung carcinoma allografted in ip dosed BDF1 mouse assessed as increase in host lifespan administered as single dose on day 6 or 7 post-tumor implantation. The format is functional. In outline:
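Advanced Lewis lung model: about 40 mg fragments implanted sc by trocar into BDF1 mice, and mice with tumors of about 400 mg (day 6-7) selected. Tumor weight from calipers, w = ab²/2. Agent given as one ip dose in distilled water or physiological saline. Nontumor-bearing mice received matching doses as toxicity controls.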

Test [8] has as its system Mus musculus. As to the kind of experiment: Antitumor activity against mouse advanced Lewis lung carcinoma allografted in ip dosed BDF1 mouse assessed as disease cure administered as single dose on day 6 or 7 post-tumor implantation. It counts as functional, organism-based. The method, boiled down:
as §3

The subject of test [9] is Mus musculus. Briefly: Antitumor activity against mouse early Lewis lung carcinoma allografted in ip dosed BDF1 mouse administered as single dose on 1 or 2 days post-tumor implantation measured for 80 days post-drug treatment. The format is functional, organism-based. The method, boiled down:
as §2

The test system of test [10] is Mus musculus. Briefly: Antitumor activity against mouse advanced Lewis lung carcinoma allografted in BDF1 mouse assessed as disease cure at 36 mg/kg, ip administered as single dose on 7th day post-tumor implantation measured for 80 days post-drug treatment. The format is functional, organism-based. On the set-up: dose 36 mg/kg. In outline: as §3
For test [11], the system named is Mus musculus. As to the kind of experiment: Antitumor activity against mouse advanced Lewis lung carcinoma allografted in BDF1 mouse assessed as disease cure at 54 mg/kg, ip administered as single dose on 7th day post-tumor implantation measured for 80 days post-drug treatment. The format is functional, organism-based. Details: dose 54 mg/kg. In outline: as §3

Test [12] is described as follows: Antitumor activity against mouse advanced Lewis lung carcinoma allografted in BDF1 mouse assessed as increase in host life span at 54 mg/kg, ip administered as single dose on 7th day post-tumor implantation. It counts as functional. As to conditions: route intraperitoneal. The method, boiled down: as §1
A short description of test [13]: Antitumor activity against mouse advanced Lewis lung carcinoma allografted in BDF1 mouse assessed as increase in host life span at 36 mg/kg, ip administered as single dose on 7th day post-tumor implantation. The format is functional. The settings on record: route intraperitoneal. In outline:
as §1

The source made the active and inactive calls. The calls are words filed in the database; no cut-off is given here.

Usually ILS stands for the gain in survival time of treated over control animals, in per cent. Take `O=NN(CCCl)C(=O)N[C@H]1C(O)O[C@H](CO)[C@@H](O)[C@@H]1O` (stereo not given in full) [CHLOROZOTOCIN]: the inhibition entry in test [1] and in test [3] was “inactive” throughout. Besides, the result in test [2], in [4], in test [8] and in test [9] was inactive. Further, in [5], the Ratio is reported as 0.4. For the same compound, the ILS at 13 mg/kg in test [6] was found to be 25%. The ILS in test [7] was greater than 25%.

For the compound `COC(=O)[C@H]1CC[C@@H](NC(=O)N(CCCl)N=O)CC1`, the result in test [10], in test [11] and in [8] was inactive. Also, in test [3], the inhibition entry is “Active”. Also, the ILS at 54 mg/kg in test [12] worked out at 100%. Besides, the ILS at 36 mg/kg in test [13] amounted to 120%.
